{"source": "paper PMC3548935", "about": "(Cancer research, 2012)", "key": {"NRP-1": {"target": "NRP-1 (Homo sapiens, UniProt O14786)", "sequence (O14786 22-923)": "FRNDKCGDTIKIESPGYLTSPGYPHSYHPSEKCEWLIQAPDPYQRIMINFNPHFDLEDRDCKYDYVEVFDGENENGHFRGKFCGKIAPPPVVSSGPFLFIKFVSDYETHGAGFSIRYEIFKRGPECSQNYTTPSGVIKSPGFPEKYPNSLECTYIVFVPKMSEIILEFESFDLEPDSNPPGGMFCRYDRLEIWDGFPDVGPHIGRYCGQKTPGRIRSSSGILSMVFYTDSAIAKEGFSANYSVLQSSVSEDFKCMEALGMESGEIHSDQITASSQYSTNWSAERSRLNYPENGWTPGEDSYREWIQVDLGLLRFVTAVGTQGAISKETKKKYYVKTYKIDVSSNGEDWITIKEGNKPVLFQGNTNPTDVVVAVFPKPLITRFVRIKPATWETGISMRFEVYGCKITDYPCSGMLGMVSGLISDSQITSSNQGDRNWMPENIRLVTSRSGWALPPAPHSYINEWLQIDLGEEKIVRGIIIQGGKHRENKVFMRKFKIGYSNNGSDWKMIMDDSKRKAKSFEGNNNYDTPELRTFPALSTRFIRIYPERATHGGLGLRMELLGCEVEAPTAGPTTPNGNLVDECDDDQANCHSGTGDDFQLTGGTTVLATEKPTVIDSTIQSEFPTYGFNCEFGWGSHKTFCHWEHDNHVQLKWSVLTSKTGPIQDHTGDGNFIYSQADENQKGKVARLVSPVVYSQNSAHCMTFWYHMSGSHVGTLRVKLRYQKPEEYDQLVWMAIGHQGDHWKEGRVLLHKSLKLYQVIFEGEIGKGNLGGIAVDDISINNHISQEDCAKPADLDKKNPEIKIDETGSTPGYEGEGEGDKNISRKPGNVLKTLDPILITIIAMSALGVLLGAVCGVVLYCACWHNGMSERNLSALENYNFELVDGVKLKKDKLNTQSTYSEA", "assay": "Dose-dependent binding of phage to purified NRP-1", "details": "phage-displayed peptide, Fig. 1E; for Phage binding to immobilized NRP-1: anti-T7 phage antibody / HRP detection", "summary_of_the_method": "(§1)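 Peptide-displaying T7 phage was added over a range of phage amounts to purified NRP-1 or NRP-2 protein. Bound phage was detected with a rabbit anti-T7 phage antibody followed by an HRP-labeled goat anti-rabbit secondary antibody.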"}, "NRP-2": {"target": "T1, NRP-2 (Homo sapiens, UniProt O60462)", "T1 sequence (O60462 21-931)": "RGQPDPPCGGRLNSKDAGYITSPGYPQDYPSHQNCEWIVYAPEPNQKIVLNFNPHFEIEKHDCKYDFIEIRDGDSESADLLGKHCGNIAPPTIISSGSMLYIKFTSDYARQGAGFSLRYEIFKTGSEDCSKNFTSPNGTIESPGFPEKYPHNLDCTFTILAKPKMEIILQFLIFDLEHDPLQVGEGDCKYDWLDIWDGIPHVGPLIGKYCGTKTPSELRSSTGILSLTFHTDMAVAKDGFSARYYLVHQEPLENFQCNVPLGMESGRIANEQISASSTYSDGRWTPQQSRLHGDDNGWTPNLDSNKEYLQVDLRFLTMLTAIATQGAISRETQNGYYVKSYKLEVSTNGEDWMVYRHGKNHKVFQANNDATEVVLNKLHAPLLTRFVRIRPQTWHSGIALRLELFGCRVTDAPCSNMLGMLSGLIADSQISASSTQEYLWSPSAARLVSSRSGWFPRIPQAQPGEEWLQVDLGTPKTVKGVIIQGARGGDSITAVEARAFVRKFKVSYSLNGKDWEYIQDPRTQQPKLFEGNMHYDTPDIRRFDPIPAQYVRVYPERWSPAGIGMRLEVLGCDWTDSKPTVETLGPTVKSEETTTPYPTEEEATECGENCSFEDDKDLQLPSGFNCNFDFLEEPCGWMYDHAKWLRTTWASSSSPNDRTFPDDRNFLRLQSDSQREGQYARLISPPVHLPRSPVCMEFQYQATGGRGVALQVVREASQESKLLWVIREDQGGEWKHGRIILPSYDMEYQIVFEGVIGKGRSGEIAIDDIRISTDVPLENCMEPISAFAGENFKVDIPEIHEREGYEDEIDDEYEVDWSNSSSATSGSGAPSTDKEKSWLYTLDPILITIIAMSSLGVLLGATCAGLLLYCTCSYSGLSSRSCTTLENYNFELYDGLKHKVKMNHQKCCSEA", "assay": "Dose-dependent binding of phage to purified NRP-2", "details": "phage-displayed peptide, Fig. 1F; for Phage binding to immobilized NRP-2: anti-T7 phage antibody / HRP detection", "summary_of_the_method": "as §1"}, "tumors": {"tested_on": "tumors", "details": "cited from earlier work"}, "4T1 tumors": {"tested_on": "4T1 tumors", "details": "no penetrating peptide; cited from earlier work"}, "[1]": {"tested_on": "orthotopic 4T1 breast tumors", "assay": "Tumor treatment study, orthotopic 4T1 breast tumors", "format": "in vivo, mouse", "details": "DOX 3 mg/kg + 4 µmol/kg iNGR i.v. every other day"}, "HUVECs": {"tested_on": "HUVECs", "assay": "Mass spectrometry of peptide inside HUVECs after incubation with FAM-peptide", "format": "cell-based, human", "details": "Fig. S4"}}}
{"compound": "CRGDK [iRGDt]", "values": [{"measurement": "Phage binding to immobilized NRP-1", "setting": "NRP-1", "value": "bound to the NRPs"}, {"measurement": "Phage binding to immobilized NRP-2", "setting": "NRP-2", "value": "bound to the NRPs"}]}
{"compound": "CRNGR [iNGRt]", "values": [{"measurement": "Phage binding to immobilized NRP-1", "setting": "NRP-1", "value": "bound to the NRPs"}, {"measurement": "Affinity for NRP-1 compared with iRGDt", "setting": "NRP-1", "value": "higher affinity"}, {"measurement": "Phage binding to immobilized NRP-2", "setting": "NRP-2", "value": "bound to the NRPs"}, {"measurement": "Affinity for NRP-2 compared with iRGDt", "setting": "NRP-2", "value": "higher affinity"}]}
{"compound": "CGNKRTRGC [LyP-1]", "values": [{"measurement": "Tumor penetration", "setting": "tumors", "value": "penetrates into tumors through the CendR/NRP mechanism"}]}
{"compound": "CGKRK", "values": [{"measurement": "Tumor homing and extravasation of NWs coated with the peptide", "setting": "4T1 tumors", "value": "brings the NWs to tumor vessels, but does not trigger extravasation"}]}
{"compound": "COc1cccc2c1C(=O)c1c(O)c3c(c(O)c1C2=O)C[C@@](O)(C(=O)CO)C[C@@H]3O[C@H]1C[C@H](N)[C@H](O)[C@H](C)O1", "note": "[Doxorubicin, doxorubicin]", "values": [{"measurement": "Efficacy of doxorubicin given together with iNGR", "setting": "[1]", "value": "significantly more efficacious than the drug alone"}]}
{"compound": "FAM-CNGRC", "values": [{"measurement": "Peptide present inside HUVECs after incubation with FAM-peptide", "setting": "HUVECs", "value": "did not penetrate into the cells"}]}
